Activity calls are given as the source filed them.
Legend:
[1] = biological target: T1, Protein deacetylase HDAC6 (Homo sapiens, UniProt Q9UBN7); assay: Inhibition of recombinant human HDAC6 expressed in SF9 baculoviral system using FAM-labeled acetylated peptide as substrate by EMSA
T1 sequence (Q9UBN7 whole entry): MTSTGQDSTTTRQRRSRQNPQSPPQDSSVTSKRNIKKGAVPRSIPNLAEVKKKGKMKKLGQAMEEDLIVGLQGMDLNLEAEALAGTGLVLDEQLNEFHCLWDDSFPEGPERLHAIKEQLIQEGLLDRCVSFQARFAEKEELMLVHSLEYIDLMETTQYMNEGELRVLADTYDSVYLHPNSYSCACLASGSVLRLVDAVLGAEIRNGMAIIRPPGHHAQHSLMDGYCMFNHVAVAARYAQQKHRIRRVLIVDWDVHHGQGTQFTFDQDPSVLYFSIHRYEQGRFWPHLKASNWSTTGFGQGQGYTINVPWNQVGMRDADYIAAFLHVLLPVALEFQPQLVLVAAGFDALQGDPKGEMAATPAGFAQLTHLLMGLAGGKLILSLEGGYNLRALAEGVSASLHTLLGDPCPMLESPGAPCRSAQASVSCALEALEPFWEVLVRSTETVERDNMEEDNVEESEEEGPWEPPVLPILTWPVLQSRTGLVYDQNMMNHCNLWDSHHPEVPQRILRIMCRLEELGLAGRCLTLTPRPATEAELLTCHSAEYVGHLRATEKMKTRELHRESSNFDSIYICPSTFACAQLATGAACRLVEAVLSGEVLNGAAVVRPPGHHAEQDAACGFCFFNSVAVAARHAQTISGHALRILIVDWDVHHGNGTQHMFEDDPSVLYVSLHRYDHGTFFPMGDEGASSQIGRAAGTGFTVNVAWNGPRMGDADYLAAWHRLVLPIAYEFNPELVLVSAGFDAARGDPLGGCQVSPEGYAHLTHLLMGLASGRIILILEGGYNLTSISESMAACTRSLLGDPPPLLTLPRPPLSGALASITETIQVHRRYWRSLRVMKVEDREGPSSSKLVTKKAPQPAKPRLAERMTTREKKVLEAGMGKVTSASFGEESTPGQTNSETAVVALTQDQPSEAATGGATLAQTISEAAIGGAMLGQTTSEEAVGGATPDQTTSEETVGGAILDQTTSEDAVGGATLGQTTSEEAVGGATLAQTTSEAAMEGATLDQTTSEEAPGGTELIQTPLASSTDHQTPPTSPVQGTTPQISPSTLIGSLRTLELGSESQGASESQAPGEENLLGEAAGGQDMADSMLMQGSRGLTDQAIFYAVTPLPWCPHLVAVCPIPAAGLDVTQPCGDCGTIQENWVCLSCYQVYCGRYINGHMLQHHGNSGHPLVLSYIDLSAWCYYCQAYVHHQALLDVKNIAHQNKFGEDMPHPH
Outline: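 Full-length recombinant human enzyme from an Sf9 baculovirus system, in 100 mM HEPES pH 7.5 with 25 mM KCl, 0.1% BSA, 0.01% Triton X-100 and 1% DMSO. Final enzyme was 0.5 nM for HDAC3, 60 nM for HDAC6 and 5.0 nM for HDAC8. FAM-acetylated peptide was 1 μM. The read-out was product/(substrate+product) by microfluidic mobility shift, with inhibition set against DMSO and no-enzyme controls (quadruplicate). Compounds were tested at 12 threefold-spaced concentrations, and IC50 came from a four-parameter sigmoid fit.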

Histone deacetylase 3 = Histone deacetylase 3 (Homo sapiens, UniProt O15379); assay: Inhibition of recombinant human HDAC3 expressed in SF9 baculoviral system at 10 uM using FAM-labeled acetylated peptide as substrate by EMSA relative to control
Histone deacetylase 3, sequence (O15379 whole entry): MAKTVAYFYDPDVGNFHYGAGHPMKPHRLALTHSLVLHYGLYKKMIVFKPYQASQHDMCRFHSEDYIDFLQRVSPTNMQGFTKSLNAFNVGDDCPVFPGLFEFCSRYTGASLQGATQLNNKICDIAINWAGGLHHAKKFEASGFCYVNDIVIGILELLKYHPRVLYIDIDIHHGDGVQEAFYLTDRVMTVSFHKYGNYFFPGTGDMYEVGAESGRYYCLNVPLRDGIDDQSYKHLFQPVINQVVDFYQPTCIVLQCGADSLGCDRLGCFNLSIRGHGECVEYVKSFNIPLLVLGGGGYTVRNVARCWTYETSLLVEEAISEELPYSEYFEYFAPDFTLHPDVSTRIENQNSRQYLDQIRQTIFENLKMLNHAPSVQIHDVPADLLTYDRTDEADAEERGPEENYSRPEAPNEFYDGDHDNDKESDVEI
Outline: (§1)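 Single-point screen at 10 μM compound, using full-length recombinant human enzyme expressed in Sf9 cells. Buffer was HEPES pH 7.5 with KCl, BSA and Triton X-100, and 1% DMSO. Final enzyme was 0.5 nM for HDAC3, 60 nM for HDAC6 and 5.0 nM for HDAC8, with 1 μM FAM-acetylated peptide. Percent inhibition was derived from the product sum ratio relative to DMSO-only (0%) and no-enzyme (100%) controls.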

[2] = biological target: Histone deacetylase 8 (Homo sapiens) (UniProt Q9BY41); assay: Inhibition of recombinant human HDAC8 expressed in SF9 baculoviral system at 10 uM using FAM-labeled acetylated peptide as substrate by EMSA relative to control; outline: as §1
Histone deacetylase 8 (Homo sapiens), sequence (Q9BY41 whole entry): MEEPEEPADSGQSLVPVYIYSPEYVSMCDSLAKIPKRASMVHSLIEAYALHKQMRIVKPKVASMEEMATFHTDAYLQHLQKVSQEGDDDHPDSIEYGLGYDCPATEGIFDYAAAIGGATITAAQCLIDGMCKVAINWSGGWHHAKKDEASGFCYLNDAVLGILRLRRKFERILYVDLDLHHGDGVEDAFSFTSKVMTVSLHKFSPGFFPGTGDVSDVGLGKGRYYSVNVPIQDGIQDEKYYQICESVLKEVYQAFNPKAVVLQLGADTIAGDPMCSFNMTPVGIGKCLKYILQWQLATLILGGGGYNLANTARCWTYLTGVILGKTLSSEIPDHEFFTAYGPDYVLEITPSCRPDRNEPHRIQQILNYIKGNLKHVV

MV4-11 = assay: Cytotoxicity against human MV4-11 cells at 50 uM after 72 hrs by CellTiter-Blue assay; type: functional, cell-based
Outline: (§2)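 Cells in 10% FBS medium, 10 000 cells/well, treated 24 h after plating. Twofold dilution series from a 50.0 μM top dose to 0.097656 μM, in triplicate, 0.5% DMSO vehicle. 72 h at 37 °C, 5% CO2. CellTiter-Blue for 1–4 h, fluorescence 560/590 nm. IC50 by nonlinear regression.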

[3] = Cytotoxicity against human MRC9 cells at 50 uM after 72 hrs by CellTiter-Blue assay; type: cell-based; outline: as §2
[4] = Drug uptake in NSG mouse serum at 20 mg/kg, ip administered as single dose and measured at 8 hrs by HPLC-MS/MS analysis; type: ADME, organism-based; conditions: read-out: Drug uptake
Outline: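 NSG mice given a single 20 mg/kg IP dose in Cremophor EL/EtOH (1:1, 4% final volume)/sterile saline. Tail-vein blood at 0.5, 1, 2, 4, 8 and 24 h, n = 2. Drug quantified in serum/plasma. Half-life and clearance calculated assuming 100% bioavailability.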

[5] = Drug uptake in NSG mouse serum at 40 mg/kg, ip administered daily for 5 days by HPLC-MS/MS analysis; type: ADME, organism-based; conditions: read-out: Drug uptake
Outline: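 NSG mice dosed IP once daily for 5 days at 10 or 40 mg/kg, n = 6. Blood collected 5 h after the final injection for serum drug concentration, reported ± SD.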

Pa03C [6] = assay: Cytotoxicity against human Pa03C cells assessed as reduction in tumor spheroid area after 72 hrs by Alamar Blue assay; type: functional, cell-based
Outline: (§3)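 3D spheroids of patient-derived PDAC cells (tomato red) alone or with CAF19 cells, plus CAF cultures. Imaging read-outs: area is the μ2 of objects above a tomato red intensity threshold; intensity is summed red or green pixel fluorescence after background removal. n = 3–5.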

Pa03C [7] = assay: Cytotoxicity against human Pa03C cells assessed as reduction in tumor spheroid intensity after 72 hrs in presence of human CAF19 cells by Alamar Blue assay; type: functional, cell-based; outline: as §3
Panc1005 = assay: Cytotoxicity against human Panc 10.05 cells assessed as reduction in tumor spheroid area after 72 hrs in presence of human CAF19 cells by Alamar Blue assay; type: functional, cell-based; conditions: Panc1005, 72 h; outline: as §3
[8] = biological target: Signal transducer and activator of transcription 3 (Homo sapiens) (UniProt P40763); assay: Inhibition of STAT3 phosphorylation at Y705 residue in human BTSC 100EF cells at 1 to 10 uM after 24 hrs by Western blot method; type: cell-based
Signal transducer and activator of transcription 3 (Homo sapiens), sequence (P40763 whole entry): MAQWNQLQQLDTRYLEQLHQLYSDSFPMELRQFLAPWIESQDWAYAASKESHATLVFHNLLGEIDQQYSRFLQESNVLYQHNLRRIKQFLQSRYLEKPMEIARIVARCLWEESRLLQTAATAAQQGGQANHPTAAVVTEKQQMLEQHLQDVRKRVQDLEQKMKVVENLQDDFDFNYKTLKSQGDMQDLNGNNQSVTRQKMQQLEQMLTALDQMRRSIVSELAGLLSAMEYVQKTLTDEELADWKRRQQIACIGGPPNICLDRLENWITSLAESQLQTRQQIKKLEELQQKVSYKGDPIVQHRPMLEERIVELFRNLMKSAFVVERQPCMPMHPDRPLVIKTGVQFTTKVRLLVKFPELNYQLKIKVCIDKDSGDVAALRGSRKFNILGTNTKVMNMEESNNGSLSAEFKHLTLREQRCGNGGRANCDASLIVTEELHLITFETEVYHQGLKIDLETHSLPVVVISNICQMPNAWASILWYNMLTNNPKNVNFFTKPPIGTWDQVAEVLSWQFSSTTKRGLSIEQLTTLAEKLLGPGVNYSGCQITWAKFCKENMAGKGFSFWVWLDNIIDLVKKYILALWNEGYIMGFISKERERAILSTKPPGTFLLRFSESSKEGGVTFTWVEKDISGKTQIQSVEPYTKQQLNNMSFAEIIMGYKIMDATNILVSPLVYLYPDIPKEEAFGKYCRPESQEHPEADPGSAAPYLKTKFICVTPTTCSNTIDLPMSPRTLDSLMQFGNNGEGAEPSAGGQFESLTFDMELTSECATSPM
Outline: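 BTSCs dissociated to single cells and treated with drug or DMSO. Lysed in RIPA buffer with protease inhibitors. 20 μg lysate run on SDS-PAGE and transferred to nitrocellulose. Blocked in 5% milk, primary antibody overnight at 4 °C, then HRP secondary for 1 h.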

[9] = Lipophilicity, log D of the compound at pH 7.4 by LC-ESI MS analysis; type: physicochemical; conditions: buffer
Outline: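 Partitioning measured in a 1-octanol/phosphate-buffered saline system at pH 7.4.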

## CC(C)(C)c1ccc(CN(C(=O)CN(Cc2c(F)c(F)c(F)c(F)c2F)S(=O)(=O)c2ccc(F)cc2)c2ccc(C(=O)NO)cc2)cc1
[1]
  IC50: 190 nM
Histone deacetylase 3
  inhibition: 98%
[2]
  inhibition: 94%
MV4-11
  Activity: Active
[3]
  Activity: Non-Toxic
[4]
  concentration at 8 h: 6390 ng/mL
[5]
  concentration at 120 h: 2640 nM
Pa03C [6]
  IC50: 1220 nM
Pa03C [7]
  IC50: 1560 nM
Panc1005
  IC50: 940 nM
[8]
  inhibition: inactive
[9]
  logD: 4.15

Source: ChEMBL document CHEMBL4400543, “Identification and Characterization of AES-135, a Hydroxamic Acid-Based HDAC Inhibitor That Prolongs Survival in an Orthotopic Mouse Model of Pancreatic Cancer” (J Med Chem, 2019)
